Source: ChEMBL document CHEMBL1122045, “Synthesis and pharmacological evaluation of reduced diastereoisomeric and quaternary ammonium derivatives of calcium antagonistic (methylenedioxy)indenes on the isolated rat aorta” (J Med Chem, 1982)

How the values were obtained:
[1] = organism: Rattus norvegicus; test: Evaluated for its potency against norepinephrine (NE) (at a dose level of 10 E-7 M) induced aortic contractions in male Sprague-Dawley rats.; assay type: functional; settings: Aorta
How it was run: (§1)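 Thoracic aorta segments (2.5 cm) from male Sprague–Dawley rats (250–300 g) were equilibrated 1–1.5 h, then contracted with NE 1×10^-7 M or KCl 40 mM, final bath levels. Compound was added in rising concentrations, up to 30 min per step. Tension was taken as % of pre-drug control, fatigue-adjusted. Per-tissue probit transform with linear regression gave IC50.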

[2] = organism: Rattus norvegicus; test: Evaluated for its potency (IC 50) against potassium Chloride (KCl) (at a dose level of 40 mM) induced aortic contractions in male Sprague-Dawley rats.; assay type: functional; settings: Aorta; how it was run: as §1

| Structure (SMILES) | IC50 [1] | IC50 [2] |
| --- | --- | --- |
| CCC[C@@H]1Cc2cc3c(cc2[C@H]1N(C)C)OCO3 | 383 µM | 98.9 µM |
| CCCC[C@@H]1Cc2cc3c(cc2[C@H]1N(C)C)OCO3 | 151 µM | 31.1 µM |
| CCC[C@@H]1Cc2cc3c(cc2[C@@H]1[N+](C)(C)C)OCO3 | 1020 µM | 871 µM |
| CCCCC1=Cc2cc3c(cc2C1N(C)C)OCO3 (stereo not given) | 74.1 µM | 20.3 µM |
| CCCC1=Cc2cc3c(cc2C1N(C)C)OCO3 (stereo not given) | 78.2 µM | 21.4 µM |
| CCCC[C@@H]1Cc2cc3c(cc2[C@@H]1[N+](C)(C)C)OCO3 | 281 µM | 175 µM |
| CCC[C@@H]1Cc2cc3c(cc2[C@@H]1N(C)C)OCO3 | 59.4 µM | 30 µM |
| CCCC[C@@H]1Cc2cc3c(cc2[C@@H]1N(C)C)OCO3 | 37.9 µM | 17.4 µM |
| CCCCC1=Cc2cc3c(cc2C1[N+](C)(C)C)OCO3 (stereo not given) | 128 µM | 169 µM |
| CCCC1=Cc2cc3c(cc2C1[N+](C)(C)C)OCO3 (stereo not given) | 382 µM | 547 µM |
